Screening data (PubChem)
GASC1 inh = inhibitors of GASC-1 (KDM4C) histone demethylase, primary screen, biochemical, single concentration HTS | GST-KDM4C 2-372, H3K9me3 peptide, LANCE TR-FRET | inhibition, % at 12.5 µM | actives 0.15% (n = 96,000) | AID 720574, 2013;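 active means mean replicate inhibition above about 25%, with at least 55% of replicates also reaching it, limit read from the data, passing the limit was not always enough; inconclusive means only one of those two conditions met; inactive means neither condition met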
Target sequence (Q9H3R0 2-372 limits assumed): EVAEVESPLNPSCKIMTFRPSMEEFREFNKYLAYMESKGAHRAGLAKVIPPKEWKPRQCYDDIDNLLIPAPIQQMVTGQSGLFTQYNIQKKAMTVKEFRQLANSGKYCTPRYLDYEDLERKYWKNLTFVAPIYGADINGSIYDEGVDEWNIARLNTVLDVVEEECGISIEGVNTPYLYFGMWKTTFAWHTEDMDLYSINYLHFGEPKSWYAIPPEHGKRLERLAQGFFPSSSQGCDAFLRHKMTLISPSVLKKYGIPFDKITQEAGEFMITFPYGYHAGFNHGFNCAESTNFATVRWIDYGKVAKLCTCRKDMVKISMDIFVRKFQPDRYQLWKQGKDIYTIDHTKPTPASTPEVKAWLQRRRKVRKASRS
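Assay system: GST-GASC-1 enzyme fragment 2-372 | Amount: 10 nM enzyme | Medium: HEPES buffer, pH 7.5, plus ascorbate | Reagent: H3K9me3 peptide substrate, Fe(II), 2-oxoglutarate | Doses: Single-point compound screen | Incubation: 30 min demethylation and 1 h detection at room temperature | Measured by: LANCE TR-FRET, excitation 340 nm, emissions 618 and 671 nm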
IDH1 R132H inh = inhibitors of IDH1 R132H reductase, primary screen, biochemical, plate reader, single point | Isocitrate dehydrogenase [NADP] cytoplasmic (Homo sapiens), O75874 | diaphorase/resazurin fluorescence, 60 min | inhibition, % at 10 µM | actives 0.18% (n = 70,000); in the data active means inhibition above about 34%; inconclusive means no clear call, values can overlap the other calls; inactive means below about 11%;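 further: 0% = DMSO and 100% = no enzyme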
T cruzi growth-1 = T. cruzi intracellular proliferation inhibitors, primary screen, cell-based, beta-gal Tulahuen parasites, NIH3T3 host, luminescence; T. cruzi beta-gal in NIH3T3, GalScreen luminescence, 90 h; actives 5.9% (n = 77,000); AID 624255, 2012; inhibition, % at 8.34 µM;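 active means mean inhibition above about 93%, with at least 55% of replicates each passing it, limit read from the data, passing the limit was not always enough; inconclusive means only one of those two conditions holds; inactive means neither condition holds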
Pf Dd2 growth = P. falciparum Dd2 growth inhibitors, primary screen, SYBR Green fluorescence, single dose replicates | 72 h; active compounds read low | activity change, % at 10 µM | actives 2.3% (n = 94,000); in the data active means activity change below about -80%; inconclusive means no clear call, values can overlap the other calls
T cruzi growth-2 = T. cruzi intracellular proliferation inhibitors, confirmation, cell-based, NIH3T3 host, beta-gal parasite, luminescence, cherry-pick. actives 72% (n = 5,600). inhibition, % at 8.35 µM. T. cruzi beta-gal in NIH3T3, GalScreen luminescence, 90 h. shares compounds with T cruzi growth-1;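 active means mean replicate inhibition above about 95% and at least 55% of replicates individually reaching it, limit read from the data; inconclusive means only one of the two criteria is met; inactive means neither criterion is met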
T cruzi growth-3 = inhibitors of intracellular T. cruzi replication, confirmation, NIH3T3 host cells, beta-gal parasites, cherry-pick, set 2 | shares compounds with T cruzi growth-1 | T. cruzi beta-gal in NIH3T3, GalScreen luminescence, 90 h | inhibition, % at 2.09 µM | actives 21% (n = 5,600) | AID 651740, 2012;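 active means mean inhibition above about 95%, with at least 55% of replicates also reaching it, limit read from the data; inconclusive means meets just one of the two conditions; inactive means meets neither condition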;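 further: plate controls were neutral control median for no effect and positive control median for full effect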
NIH3T3 tox = cytotoxicity in mouse NIH/3T3 fibroblasts, confirmation, cytotoxicity control for T. cruzi proliferation inhibitor project, cell-based, cherry-pick, single point; shares compounds with T cruzi growth-1; NIH/3T3 viability, CellTiter-Glo ATP luminescence, 90 h; cytotoxicity (signal decrease), % at 8.35 µM; actives 14% (n = 5,600);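 active means mean signal decrease across replicates above about 35% based on untreated-well scatter, with enough replicates individually passing, limit read from the data; inconclusive means no rule stated though some were filed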;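 further: 0% = median of neutral control wells and 100% = median of positive control wells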
3T3 cytotox 2 = NIH/3T3 fibroblast cytotoxicity, confirmation, cytotoxicity control, cell-based, cherry-pick, single point, set 2 | shares compounds with T cruzi growth-1 | NIH/3T3 viability, CellTiter-Glo ATP luminescence, 90 h | inhibition, % at 24.9 µM | actives 56% (n = 5,600) | AID 651744, 2012;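 active means mean loss of cell viability signal at or above a set limit, and enough replicates individually reaching it; inconclusive means meets only the mean limit or only the replicate share; inactive means meets neither condition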;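 further: 0% = median of neutral control wells and 100% = median of positive control wells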
* = called active by the depositor; ? = inconclusive; . = no result given; ! = a repeat was not active. This is a sample that favours compounds with a hit; in the whole collection about 5.9% have one here.

SMILES	GASC1 inh	IDH1 R132H inh	T cruzi growth-1	Pf Dd2 growth	T cruzi growth-2	T cruzi growth-3	NIH3T3 tox	3T3 cytotox 2
CC(C)CC#Cc1ccc2c(c1)O[C@H](CN(C)C(=O)c1ccccc1F)[C@H](C)CN([C@@H](C)CO)S2(=O)=O	-1	-1	?	-44	.	.	.	.
C[C@H](CO)N1C[C@H](C)[C@H](CN(C)C(=O)C2CCCCC2)Oc2cc(C#CC3CC3)ccc2S1(=O)=O	-2	.	?	-40	106*	67	11	27
C[C@H](CO)N1C[C@H](C)[C@H](CN(C)Cc2ccc3c(c2)OCO3)Oc2ccc(NC(=O)Nc3ccccc3)cc2CC1=O	1	.	-22	19	.	.	.	.
C[C@H](CO)N1C[C@H](C)[C@H](CN(C)CC2CCCCC2)OCCCC[C@H](C)Oc2ccc(NC(=O)Nc3ccc(C(F)(F)F)cc3)cc2C1=O	-1	.	95*	-78	91	106*	120*	105*
C[C@@H]1CCCCO[C@@H](CN(C)Cc2ccc3c(c2)OCO3)[C@H](C)CN([C@H](C)CO)C(=O)c2cc(NC(=O)Nc3ccc(F)cc3)ccc2O1	1	.	?	-78	97*	100*	24	104*
COc1cccc(-c2ccc3c(c2)O[C@@H](CN(C)C(=O)C2CC2)[C@H](C)CN([C@H](C)CO)S3(=O)=O)c1	0	.	71	-31	.	.	.	.
O=C(C[C@H]1CC[C@H]2[C@@H](COC[C@@H](O)CN2Cc2ccc(Oc3ccccc3)cc2)O1)N1CCN(c2ccccc2)CC1	-1	.	127*	-76	101*	57	-32	104*
Cc1noc(C)c1NC(=O)Nc1ccc2c(c1)C(=O)N(C)[C@@H]1CC[C@@H](CC(=O)N[C@H]3CCN(Cc4ccccc4)C3)O[C@@H]1CO2	1	.	107*	-32	-13	-29	-15	0
COc1ccccc1S(=O)(=O)N(C)C[C@@H]1Oc2cc(C#CCC(C)C)ccc2S(=O)(=O)N([C@H](C)CO)C[C@H]1C	0	0	103*	-83*	93	115*	44*	105*
CCCNC(=O)C[C@@H]1CC[C@H]2[C@@H](COC[C@H](O)CN2C(=O)Nc2ccccc2OC)O1	0	.	48	1	.	.	.	.
C[C@H]1CN([C@@H](C)CO)S(=O)(=O)c2ccc(C#CC(C)(C)O)cc2O[C@H]1CN(C)Cc1ccc(-c2ccccc2)cc1	0	.	124*	-65	96*	113*	114*	105*
CN(C)CC(=O)N1CCCCN2[C@H](CO)[C@H](c3ccc(/C=C/c4ccccc4)cc3)[C@@H]2C1	-1	.	101*	-2	112*	110*	89*	104*
COc1ccc(NC(=O)Nc2cccc3c2O[C@H](CN(C)Cc2ccc4c(c2)OCO4)[C@H](C)CN([C@@H](C)CO)C3=O)cc1	2	.	-49	-14	.	.	.	.
C[C@@H]1CN([C@H](C)CO)C(=O)c2cc(NC(=O)Nc3ccc4c(c3)OCO4)ccc2O[C@H]1CN(C)Cc1ccc(Oc2ccccc2)cc1	0	.	-77	15	.	.	.	.
C[C@H](CO)N1C[C@H](C)[C@@H](CN(C)Cc2ccc(Cl)c(Cl)c2)Oc2ccc(NS(=O)(=O)c3cccs3)cc2C1=O	0	2	39	-15	.	.	.	.
C[C@H]1CN([C@@H](C)CO)C(=O)c2cc(C#Cc3ccccn3)cnc2O[C@@H]1CN(C)Cc1ccccc1	0	0	121*!	-43	107*	25	-4	-6
COc1ccc(NC(=O)Nc2cccc3c2O[C@@H](CN(C)C(=O)NC(C)C)[C@@H](C)CN([C@H](C)CO)C3=O)cc1	0	.	20	-2	.	.	.	.
COc1ccc(S(=O)(=O)N2C[C@@H](O)COC[C@H]3O[C@H](CC(=O)N[C@@H]4CCN(Cc5ccccc5)C4)CC[C@@H]32)cc1	-3	.	83	.	.	.	.	.
CCCN(C)C[C@@H]1OCCCC[C@@H](C)Oc2ccc(NC(=O)Nc3ccc(C(F)(F)F)cc3)cc2C(=O)N([C@H](C)CO)C[C@@H]1C	-2	.	100*	-74	107*	86	26	39*
C[C@@H]1CCCCO[C@H](CN(C)S(=O)(=O)c2ccccc2)[C@H](C)CN([C@@H](C)CO)C(=O)c2cc(NS(=O)(=O)c3cccs3)ccc2O1	-1	-1	?	.	103*	46	-10	-8
COC(=O)c1ccc(Cl)c(NC(=O)CSc2nc(-c3ccccc3)cc(C(F)(F)F)n2)c1	.	-1	.	.	.	.	.	.
CC(C)CC#Cc1ccc2c(c1)O[C@H](CN(C)C(=O)Cc1ccccn1)[C@H](C)CN([C@@H](C)CO)S2(=O)=O	1	8	33	-36	.	.	.	.
CCC(=O)NC[C@@H]1[C@@H](c2ccc(C3=CCCC3)cc2)[C@H](CO)N1C(C)=O	1	.	94	-36	.	.	.	.
CN(C)C(=O)C[C@@H]1C[C@H]2c3cc(NS(=O)(=O)c4ccc(F)cc4)ccc3O[C@H]2[C@@H](CO)O1	8	0	?	24	-15	1	-5	-10
CC(C)C(=O)Nc1ccc2c(c1)C(=O)N(C)[C@@H]1CC[C@@H](CC(=O)NCc3ccc(F)cc3)O[C@@H]1CO2	-2	.	96*	4	49	-13	17	-15
C/C=C/c1ccc([C@@H]2[C@@H](CN(CC)C(C)=O)N(C(=O)C3CC3)[C@H]2CO)cc1	-2	.	15	4	.	.	.	.
C[C@@H]1CCCCO[C@@H](CN(C)C)[C@H](C)CN([C@@H](C)CO)C(=O)c2cc(NC(=O)c3ccncc3)ccc2O1	2	4	100*	29	-11	-38	-9	-4
COc1ccc(NC(=O)Nc2ccc3c(c2)CC(=O)N([C@H](C)CO)C[C@@H](C)[C@H](CN(C)CC2CCCCC2)O3)cc1	0	0	101*	-7	96*	70	28	106*
O=C(CN1CCOCC1)N1CCCCN2[C@H](CO)[C@H](c3ccc(C#Cc4ccccc4)cc3)[C@H]2C1	0	.	98*	-11	96*	25	11	67*
CC(C)CC#Cc1ccc2c(c1)O[C@H](CN(C)S(=O)(=O)c1cccc(F)c1)[C@H](C)CN([C@H](C)CO)S2(=O)=O	-1	0	112*	-77	100*	116*	19	98*
